Experimental data gathered from unrelated publications.
Lines come from different studies, so protocols differ.
Target: Ephrin type-B receptor 4 (EPHB4, Homo sapiens, UniProt P54760)

| Compound | read-out | mode | technique | concentration | quantity | result |
| --- | --- | --- | --- | --- | --- | --- |
| CS(=O)(=O)N1CCCC(NC(=O)[C@H](CCC2CCCCC2)NC(=O)c2ccc(CNc3ncnc4c3nnn4-c3ccccc3)cc2)C1 (some centres unmarked) | cell-free assay |  | competition with immobilised ligand | 0.1 µM | remaining binding | 96% |
| Cc1ccc(Nc2nccc(N(C)c3ccc4c(C)n(C)nc4c3)n2)cc1S(N)(=O)=O | cell-free assay |  |  | 0.5 µM | remaining signal | 93.8% |
| O=C(N[C@H]1CCCCC/C=C\C2C[C@@]2(C(=O)O)NC(=O)[C@@H]2C[C@@H](Oc3ccncc3)CN2C1=O)OC1CCCC1 (some centres unmarked) | cell-free assay |  | competition with immobilised ligand | 1 µM | remaining binding | 100% |
| Cc1ccc(C(=O)Nc2ccc(CN3CCN(C)CC3)c(C(F)(F)F)c2)cc1C#Cc1cnc2cccnn12 | cell-free assay |  |  | 23.5 nM | remaining signal | 92% |
| CSc1nc(C)c(-c2ccnc(Nc3ccc(N4CCOCC4)cc3)c2)[nH]1 | cell-free assay | inhibitor |  | 10 µM | inhibition | 18.2% |
| CNCc1ccc(-c2cc(-c3nc(-c4ccc(S(=O)(=O)C(C)C)cc4)cnc3N)on2)cc1 | enzyme activity | inhibitor |  | 0.4 µM | inhibition | 0% |
| CC(=O)Nc1c(C(C)=O)c(=O)n(C)c2nc(-c3ccc(Cl)cc3Cl)c(-c3ccc(Cl)cc3)cc12 | cell-free assay |  | competition with immobilised ligand | 1 µM | remaining binding | 100% |
| COc1cc2c(Nc3ccc(Br)cc3F)ncnc2cc1OCC1CCN(C)CC1 | cell-free assay |  |  | 0.5 µM | remaining signal | 13% |
| COc1cc2ncnc(Nc3ccc(Oc4ccccc4)cc3C)c2cc1OC | enzyme activity | inhibitor |  | 1 µM | inhibition | 21% |
| Cc1c[nH]c2nccc(Oc3c(F)cc(Nc4cc(Cl)nc(N)n4)cc3F)c12 | cell-free assay |  | competition with immobilised ligand | 0.1 µM | remaining binding | 100% |
| C=CC(=O)Nc1cc(Nc2nccc(Nc3cc(Cl)c(F)cc3C(C)(C)O)n2)c(OC)cc1N1CC[C@@H](N(C)C)C1 | enzyme activity | inhibitor |  | 1 µM | inhibition | 7% |
| Nc1cnc(N2CCc3cc(S(=O)(=O)Nc4c(F)cc(Cl)cc4F)cc(N4CCCC4=O)c32)nc1 | cell-free assay |  | competition with immobilised ligand | 1 µM | remaining binding | 100% |
| O=C1NC(=O)c2cc(Nc3ccc(F)cc3)c(Nc3ccc(F)cc3)cc21 | cell-free assay |  |  | 0.5 µM | remaining signal | 108% |
| Cc1[nH]c(/C=C2\C(=O)Nc3ccc(F)cc32)c(C)c1C(=O)N[C@H]1CCN(C(=O)N(C)C)C1 | enzyme activity | inhibitor |  | 0.1 µM | remaining activity | 111% |
| CCCOc1ccc(OC)c(F)c1C(=O)c1ccc(C(=O)N[C@@H]2CNC[C@H]2NC(=O)c2ccc3[nH]ncc3c2)cc1 | enzyme activity | inhibitor |  | 10 µM | remaining activity | 79% |
| CCN(CC)c1ccc(C2=NNC(=O)CC2C)cc1[N+](=O)[O-] (centres unmarked) | enzyme activity | inhibitor |  | 10 µM | remaining activity | 100% |
| FC(F)c1nc2ccccc2n1-c1nc(N2CCOCC2)nc(N2CCOCC2)n1 | enzyme activity | inhibitor |  | 10 µM | remaining activity | 105% |
| Cc1sc(C(=O)NC2COC2)cc1-n1cc(NC(=O)Nc2c(F)cccc2Cl)cn1 | enzyme activity | inhibitor |  | 10 µM | remaining activity | 93.7% |
| CC(C)(C)c1nc(-c2cccc(NS(=O)(=O)c3c(F)cccc3F)c2F)c(-c2ccnc(N)n2)s1 | enzyme activity | inhibitor | radiometric | 1 µM | remaining activity | 97% |
| CCCCNc1ncc2c(-c3ccc(F)cc3)nn(C[C@H]3CC[C@H](N)CC3)c2n1 | target engagement in cells | inhibitor | chemoproteomics | 20 mM | inhibition | 97.5% |
| COc1cc(Cl)c(C(=O)N[C@@H](CN[C@H]2CC[C@@H](N)CC2)Cc2ccc(C#N)cc2)cc1-c1ccc(CN[C@H](C)c2ccc(C)cc2)o1 | enzyme activity | inhibitor |  | 1 µM | remaining activity | 91% |
| Cc1ccc(C(=O)NCc2ccsc2)cc1C#Cc1cn(C(C)C)c2ncnc(N)c12 | enzyme activity | inhibitor |  | 1 µM | activity vs control | 28% |
| O=C(Nc1cnn(-c2csc(C(=O)NC3COC3)c2)c1)Nc1ccccc1Cl | enzyme activity | inhibitor |  | 5 µM | remaining activity | 97.8% |
| c1ccc(N2CCN(Cc3nc4ccccc4[nH]3)CC2)nc1 | cell-free assay |  | competition with immobilised ligand | 1 µM | remaining binding | 100% |
| COc1cc(Nc2cnc(C#N)c(O[C@H](C)CN(C)C)n2)ncc1-c1cnn(C)c1 | enzyme activity | inhibitor | radiometric | 1 µM | remaining activity | 96% |
| Cc1nc(Cc2cccc(C(F)(F)F)c2)sc1-c1ccc(C(N)=O)nc1 | cell-free assay |  | competition with immobilised ligand | 1 µM | remaining binding | 100% |
| N#CCCc1ccc2c(c1)-c1[nH]c3ccc([N+](=O)[O-])cc3c1CC(=O)N2 | cell-free assay |  |  | 0.5 µM | remaining signal | 82.2% |
| COc1cc(/C=C/C(=O)CC(=O)/C=C/c2ccc(O)c(OC)c2)ccc1O | enzyme activity | inhibitor |  | 1 µM | activity vs control | 105% |
| C[C@@H](c1cccc(C#N)c1)n1cc(Cl)cc(C(N)=O)c1=N | cell-free assay |  | competition with immobilised ligand | 1 µM | remaining binding | 96% |
